Laboratory results from PMC2860721 (Journal of medicinal chemistry, 2010).
Values after ≈ are worked out from the molar mass of the structure shown.

How the values were obtained:
HIV [1] = conditions: cited from earlier work
HIV [2] = conditions: cited from earlier work; remark: listed apart in the source
mock-infected MT-2 cells = experiment: Compound toxicity by XTT in mock-infected MT-2 cells; format: cell-based; conditions: Homo sapiens, MT2, read-out: IC50 (concentration that inhibits mock-infected cell growth by 50%)
HIV-1NL4-3 = HIV-1NL4-3 replication inhibition assay in MT-4 lymphocytes; format: cell-based; conditions: HIV-1NL4-3 infected MT-4 lymphocytes
Outline: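 MT-4 cells infected with HIV-1 NL4-3 or NL4-3 variants at MOI 0.01. Culture supernatants collected on day 4 post-infection. Viral replication read out by p24 antigen capture ELISA.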

Question: With `C=C(C)C1CCC2(C(=O)O)CCC3(C)C(CCC4C5(C)CCC(OC(=O)C(C)(C)CC(=O)O)C(C)(C)C5CCC43C)C12` (centres unmarked) [3-O-(2′,2′-dimethylsuccinyl) BA] as the compound, how does the EC50 (HIV [1]) read?
Answer: Its EC50 is 2.7 µM.

Question: Which “EC50 (anti-HIV activity)” value (HIV [2]) does the source give for `CC1(C)C=C2[C@H]3CC[C@@H]4[C@@]5(C)CCC(=O)C(C)(C)[C@@H]5CC[C@@]4(C)[C@]3(C)CC[C@@]2(C(=O)O)CC1` [Compound 3, moronic acid] here?
Answer: Its value is 0.1 µg/mL (≈ 0.22 µM).

Question: For `C=C(C)[C@@H]1CC[C@]2(C(=O)O)CC[C@]3(C)[C@H](CC[C@@H]4[C@@]5(C)CC[C@H](OC(=O)C[C@H](C)C(=O)O)C(C)(C)[C@@H]5CC[C@]43C)[C@@H]12` [Compound 10, 3β-O-(3′S-Methylsuccinyl)-betulinic acid], which IC50 (mock-infected MT-2 cells) is on record?
Answer: The IC50 was 32.8 µM.

Question: With `C=C(C)[C@@H]1CC[C@]2(C(=O)O)CC[C@]3(C)[C@H](CC[C@@H]4[C@@]5(C)CC[C@H](OC(=O)C[C@](C)(CC)C(=O)O)C(C)(C)[C@@H]5CC[C@]43C)[C@@H]12` [Compound 12a, 3β-O-(3′S-Ethylmethylsuccinyl)-betulinic acid] as the compound, how does the antiviral activity (HIV-1NL4-3) read?
Answer: The antiviral activity was “active”.

Question: With `C=C(C)[C@@H]1CC[C@]2(C(=O)O)CC[C@]3(C)[C@H](CC[C@@H]4[C@@]5(C)CC[C@H](OC(=O)C[C@@](C)(CC)C(=O)O)C(C)(C)[C@@H]5CC[C@]43C)[C@@H]12` [Compound 12b, 3β-O-(3′R-Ethylmethylsuccinyl)-betulinic acid] as the compound, how does the antiviral activity (HIV-1NL4-3) read?
Answer: Its antiviral activity is “no antiviral activity”.
